The nature of data set [1]: Biotransformation in sandwich-cultured rat hepatocytes assessed as depletion of compound at 10 uM after 4 hrs of incubation by HPLC-MS/MS analysis. It counts as ADME, cell-based, Hepatocyte. As to conditions: read-out: Drug metabolism. In outline:
(§1)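 Sandwich-cultured hepatocytes were used on day 5 (human) or day 4 (rat) and rinsed with warm phenol-red-free DMEM. They were then exposed to 10 µM DB868 (0.1–0.2% DMSO) at 37°C. Medium and methanol/water cell lysates were collected at 0.5, 2, 4 and 24 h. Analytes were quantified by HPLC/MS/MS with deuterated internal standards; protein by Bradford. Replicates: 6 (human) or 4 (rat).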

Data set [2] is described as follows: Drug metabolism in sandwich-cultured human hepatocytes assessed as fold increase in DB829 at 10 uM after 2 hrs of incubation by HPLC-MS/MS analysis. In kind it is ADME, cell-based, Hepatocyte. The method, boiled down: as §1
Data set [3] can be described thus: Drug metabolism in sandwich-cultured rat hepatocytes assessed as (Z)-6-(5-(5-carbamimidoylpyridin-2-yl)furan-2-yl)-N'methoxynicotinimidamide at 10 uM after 4 hrs of incubation by HPLC-MS/MS analysis. It counts as ADME, cell-based, Hepatocyte. The method, boiled down:
as §1

Data set [4] in a line: Drug metabolism in sandwich-cultured rat hepatocytes assessed as fold increase in DB829 at 10 uM after 2 hrs of incubation by HPLC-MS/MS analysis. In kind it is ADME, cell-based, Hepatocyte. In outline:
as §1

Data set [5] concerns the target T1, Cytochrome P450 1A2 (Homo sapiens, UniProt P05177).
T1 sequence (P05177 whole entry): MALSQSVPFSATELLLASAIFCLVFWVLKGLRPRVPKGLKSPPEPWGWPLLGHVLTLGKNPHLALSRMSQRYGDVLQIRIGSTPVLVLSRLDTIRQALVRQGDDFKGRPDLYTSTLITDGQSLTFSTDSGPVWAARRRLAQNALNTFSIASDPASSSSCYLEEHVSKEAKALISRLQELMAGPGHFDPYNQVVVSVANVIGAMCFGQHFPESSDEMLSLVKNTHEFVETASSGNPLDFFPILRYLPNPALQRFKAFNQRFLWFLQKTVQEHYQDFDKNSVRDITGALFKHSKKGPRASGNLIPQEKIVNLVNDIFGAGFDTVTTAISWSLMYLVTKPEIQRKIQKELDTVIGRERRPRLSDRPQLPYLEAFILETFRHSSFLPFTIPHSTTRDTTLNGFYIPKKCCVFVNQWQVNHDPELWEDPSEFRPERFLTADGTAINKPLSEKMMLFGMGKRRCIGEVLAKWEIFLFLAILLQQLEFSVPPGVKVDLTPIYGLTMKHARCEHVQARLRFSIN
The experiment in a line: Prodrug conversion assessed as human recombinant CYP1A2-mediated (3Z,3'Z)-6,6'-(furan-2,5-diyl)bis(N'-hydroxynicotinimidamide) formation at 5 uM after 180 mins incubation by HPLC-UV chromatogram. In kind it is ADME. As to conditions: recombinant enzyme, 15 min, in the assay text read “15 mins” for “180 mins”. In outline:
(§2)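 Insect-cell-expressed human or rat P450 (with NADPH-P450 reductase, some also with cytochrome b5) at 0.1 pmol/µL in 100 mM potassium phosphate pH 7.4 with 10 mM MgCl2. DB868 (for M1) or M1 (for M2) was added at 5 µM (0.5% DMSO) and started with 2 mM NADPH. Stopped after 15 min with ice-cold acetonitrile, then HPLC-UV. Duplicate incubations.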

In data set [6] the target is T1, Cytochrome P450 1A2. Briefly: Prodrug conversion assessed as human recombinant CYP1A2-mediated (Z)-N'-hydroxy-6-(5-(5-((Z)-N'-methoxycarbamimidoyl)pyridin-2-yl)furan-2-yl) nicotinimidamide formation at 5 uM […] by HPLC-UV chromatogram. It counts as ADME. The settings on record: recombinant enzyme, 3 h.
Another data set has as its target Cytochrome P450 3A4 (Homo sapiens, UniProt P08684). Briefly: Prodrug conversion assessed as human recombinant CYP3A4-mediated (Z)-N'-hydroxy-6-(5-(5-((Z)-N'-methoxycarbamimidoyl)pyridin-2-yl)furan-2-yl) nicotinimidamide formation at 5 uM after 180 mins incubation by HPLC-UV chromatogram. It counts as ADME. The settings on record: recombinant enzyme, 15 min, in the assay text read “15 mins” for “180 mins”. The method, boiled down: as §2

Data set [7] is described as follows: Drug metabolism in sandwich-cultured rat hepatocytes assessed as (Z)-N'-hydroxy-6-(5-(5-((Z)-N'-methoxycarbamimidoyl)pyridin-2-yl)furan-2-yl)nicotinimidamide at 10 uM after 4 hrs of incubation by HPLC-MS/MS analysis. It counts as ADME, cell-based, Hepatocyte. In outline: as §1
Another data set concerns the target T2, Cytochrome P450 4F2 (Homo sapiens, UniProt P78329).
T2 sequence (P78329 whole entry): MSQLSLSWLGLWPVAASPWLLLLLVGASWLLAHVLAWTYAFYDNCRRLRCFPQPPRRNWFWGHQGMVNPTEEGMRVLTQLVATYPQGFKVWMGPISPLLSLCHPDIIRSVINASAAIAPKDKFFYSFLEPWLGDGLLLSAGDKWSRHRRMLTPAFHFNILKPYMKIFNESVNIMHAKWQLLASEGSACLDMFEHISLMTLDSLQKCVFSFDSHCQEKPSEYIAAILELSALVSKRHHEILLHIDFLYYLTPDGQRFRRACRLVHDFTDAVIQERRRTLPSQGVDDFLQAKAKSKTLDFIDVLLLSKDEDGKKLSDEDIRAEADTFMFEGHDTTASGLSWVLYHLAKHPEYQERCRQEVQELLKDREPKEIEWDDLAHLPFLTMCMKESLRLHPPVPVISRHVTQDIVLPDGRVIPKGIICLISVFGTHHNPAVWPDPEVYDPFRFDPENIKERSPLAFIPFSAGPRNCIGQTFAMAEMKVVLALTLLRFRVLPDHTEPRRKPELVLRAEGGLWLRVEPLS
Briefly: Prodrug conversion assessed as human recombinant CYP4F2-mediated (Z)-N'-hydroxy-6-(5-(5-((Z)-N'-methoxycarbamimidoyl)pyridin-2-yl)furan-2-yl) nicotinimidamide formation at 5 uM after 180 mins incubation by HPLC-UV chromatogram. It counts as ADME. The settings on record: recombinant enzyme, 15 min, in the assay text read “15 mins” for “180 mins”. The method, boiled down:
as §2

A further data set has as its system Liver microsome. Briefly: Prodrug conversion in human liver microsomes assessed as elution time at 10 uM after 180 mins incubation by HPLC-UV chromatography. It counts as ADME. As to conditions: 3 h. In outline:
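HLM or RLM (0.5 mg/mL) were incubated in triplicate in 100 mM phosphate pH 7.4 with 10 mM MgCl2 and an NADPH-regenerating system (1 mM NADP+, glucose 6-phosphate, G6PDH). DB868 was 10 µM. Sampled up to 180 min. Prodrug and metabolites were measured by HPLC-UV at 359 nm and expressed relative to initial prodrug; DB829 LLOQ 50 nM.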
A general note: Microsomes from liver hold many membrane-bound enzymes, among them those of drug oxidation.

Structures are written as SMILES.

Sequence of Cytochrome P450 3A4 (P08684 whole entry): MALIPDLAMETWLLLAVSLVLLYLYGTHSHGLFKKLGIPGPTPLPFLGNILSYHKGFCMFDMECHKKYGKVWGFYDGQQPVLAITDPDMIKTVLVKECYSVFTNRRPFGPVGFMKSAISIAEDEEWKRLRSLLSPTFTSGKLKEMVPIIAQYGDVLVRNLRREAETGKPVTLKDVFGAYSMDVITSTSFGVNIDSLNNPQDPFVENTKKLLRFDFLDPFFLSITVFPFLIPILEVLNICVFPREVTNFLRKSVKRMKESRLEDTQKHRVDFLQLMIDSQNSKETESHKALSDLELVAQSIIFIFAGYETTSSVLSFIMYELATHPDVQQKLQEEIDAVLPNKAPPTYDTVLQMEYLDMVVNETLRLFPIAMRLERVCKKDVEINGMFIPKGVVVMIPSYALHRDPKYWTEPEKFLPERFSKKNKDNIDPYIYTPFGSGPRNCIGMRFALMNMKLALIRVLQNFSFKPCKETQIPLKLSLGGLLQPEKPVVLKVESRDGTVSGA

In the case of `CO/N=C(\N)c1ccc(-c2ccc(-c3ccc(/C(N)=N/OC)cn3)o2)nc1.Cl`, in data set [1], the metabolised at 4 h, 10 µM is 50%. For the same compound, the “fold change (FC)” value in [2] is reported as 13; in data set [4], 23. Besides, the Drug metabolism entry (in data set [3]; at Cytochrome P450 1A2 [5]; at Cytochrome P450 1A2 [6]; on Cytochrome P450 3A4; in data set [7]; on Cytochrome P450 4F2) was “metabolite_detected” in each case. In addition, in the data set with Liver microsome, the Retention_time was 18.5 min.

The record behind these values is ChEMBL document CHEMBL3525966, “Compartmental and enzyme kinetic modeling to elucidate the biotransformation pathway of a centrally acting antitrypanosomal prodrug” (Drug Metab Dispos, 2013).
